This is an account of results in article PMC4363136 (Biochemical pharmacology, 2014).

The nature of series [1]: Pharmacokinetics after oral administration. The following applies: for Fold increase in F compared to Nos: oral 50 mg/kg. The format is in vivo, CD-1 mice. The essentials: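 Male CD-1 mice (3 per group), fasted 3 h, were dosed once by oral gavage at 50 mg/kg in water. Plasma was collected by sparse retro-orbital sampling at 5 min–24 h. Samples were acetonitrile-precipitated with internal standard and assayed by LC-MS/MS (1 ng/mL–1 µg/mL). Non-compartmental analysis: linear-trapezoid AUClast, Cmax taken as observed. F is dose-normalized oral AUClast over IV (5 mg/kg) AUClast.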

The test system of the next series is HeLa cells. The series is described as follows: MTT cell proliferation assay, HeLa. The series is classed as cell-based. The conditions noted are these: 48 h. The essentials:
(§1)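 Cell lines were grown in medium with 10% FBS and 1% penicillin/streptomycin: PC-3 in RPMI; HeLa, MIA PaCa-2 and T24 in DMEM. Cells were seeded at 5×10^3 per well, attached overnight, then given test compound (0–500 µM, from PBS solution, diluted in medium) for 48 h. MTT was added for 4 h and formazan dissolved in DMSO. A570 was read. IC50 is the concentration giving 50% inhibition of proliferation.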
(Formazan colour is commonly taken as a measure of viable cells.)

In a further series the test system is pure tubulin. The series is described as follows: Light scattering assay of pure tubulin polymerization. The format is biochemical, goat. The conditions noted are these: 10 µM tubulin, 1M monosodium glutamate.
The subject of another series is MAPs-rich tubulin. The series is described as follows: Light scattering assay of MAPs-rich tubulin polymerization. The conditions noted are these: 50 µM compound, 1 mg/ml MAPs-rich tubulin, 37°C, 400 nm. The series is classed as biochemical, goat.
Series [2] can be described thus: Pharmacokinetics after intravenous administration. The format is in vivo, CD-1 mice. The procedure, abridged:
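Male CD-1 mice, fasted 3 h, received a single IV dose of test compound at 5 mg/kg in water. Blood was sampled sparsely from the retro-orbital plexus at 5 min–24 h into K2EDTA. Plasma was protein-precipitated with acetonitrile and 7-hydroxynoscapine internal standard, then quantified by positive-mode MRM LC-MS/MS (calibration 1 ng/mL–1 µg/mL). Non-compartmental analysis: linear-trapezoid AUC, CL and Vss from IV data, C0 back-extrapolated.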

A further series relates to T24 bladder cancer cells. The series is described as follows: MTT cell proliferation assay, T24. The series is classed as cell-based. The essentials:
as §1

The next series relates to MAPs rich tubulin. As to the kind of experiment: GTPase activity assay. The format is biochemical, goat. The following applies: different concentrations of compound, 10 min.
The next series deals with MIA PaCa-2 cells. As to the kind of experiment: MTT cell proliferation assay, MIA PaCa-2. The series is classed as cell-based. The essentials: as §1
Series [3] relates to PC-3 cells. As to the kind of experiment: MTT cell proliferation assay, PC-3. The format is cell-based, human. The essentials: as §1
Series [4] relates to PC-3 cells. As to the kind of experiment: Immunofluorescence confocal microscopy of spindle morphology. The series is classed as cell-based, human. The conditions noted are these: 12h and 24h. The procedure, abridged: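 PC-3 cells were grown on glass coverslips and exposed to test compound for 12 h or 24 h. Cells were fixed in −20 °C methanol for 10 min, then blocked in 2% BSA/PBS at 37 °C for 1 h. They were stained with anti-α- and anti-γ-tubulin (1:1000, 45 min, 37 °C) and Alexa Fluor 488/555 secondaries (1:1000, 45 min, 37 °C). DNA was stained with DAPI. Slides were mounted in antifade and imaged by confocal microscopy.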

The mark [5] stands for this setting: male, CD-1, mouse, plasma, po, 50 mg/kg.
[6] abbreviates: male, CD-1, mouse, plasma, iv, 5 mg/kg.
Where [7] appears, read: oral gavage 50 mg/kg, CD-1 mice, plasma.

As to `COc1ccc2c(c1OC)C(=O)O[C@@H]2[C@H]1c2c(cc3c(c2OC)OCO3)CCN1C` [Compound 1, Noscapine, reference compound], in series [1] (setting [5]), the exposure AUC(0-t) stood at 603 ng·h/mL, the Tmax amounted to 4.8 min and the bioavailability was 13%. The Cmax in series [1] (oral gavage 50 mg/kg, CD-1 mice, plasma, listed as Nos, 50 mg/kg) came to 1156 ± 19 ng/mL. Moreover, in the series on HeLa cells (Homo sapiens), the IC50 was determined as 436 µM. The “% Decrease in light scattering of pure tubulin” value (“% Decrease in light scattering” for short) in the series on pure tubulin (10 µM compound) is on record as 5±1.5%. Further, the “% Decrease in light scattering” value in the series on pure tubulin (25 µM compound) was 9±2.6%. For the same compound, the “% Decrease in light scattering” value in the series on pure tubulin (50 µM compound) was determined as 13±2.9%. Moreover, in the series on MAPs-rich tubulin, the “Percent decrease in light scattering of MAP-tubulin” value (shortened to “Percent decrease”) was 11 ± 4%. Also, in series [2] (setting [6]), the AUC(0-t) was found to be 479 ng·h/mL, the C0 was found to be 1210 ng/mL, the distribution volume (Vd) stood at 4.55 L/kg and the clearance came to 174 mL/min/kg. Also, the half-life in [2] (setting [6]) was 23.4 min. The IC50 with T24 bladder cancer cells (48 h) was found to be 83 µM. Also, in the series with MAPs rich tubulin, the “change in GTPase activity of MAPs-rich tubulin” value is on record as “remained almost unchanged”. Besides, half-maximal inhibition in the series on MIA PaCa-2 cells (Homo sapiens, MIA PaCa-2, 48 h) (IC50) required 105 µM. For the same compound, the IC50 with PC-3 cells [3] (Homo sapiens, PC-3, 48 h) is 100 µM.

Regarding `COc1ccc2c(c1OC)C(=O)O[C@@H]2[C@H]1c2c(c(Br)c3c(c2OC)OCO3)CCN1C` [Compound 2, (S)-3-((R)-9-bromo-4-methoxy-6-methyl-5,6,7,8-tetrahydro-[1,3]dioxolo[4,5-g]isoquinolin-5-yl)-6,7-dimethoxyisobenzofuran-1(3H)-one, reference compound], the results for the IC50 with HeLa cells (Homo sapiens) and in the series on T24 bladder cancer cells (48 h) were 436 µM and 191 µM, respectively.

In the case of `COc1ccc2c(c1OC)C(=O)O[C@@H]2[C@H]1c2c(c(NCCC[N+](C)(C)C)c3c(c2OC)OCO3)CCN1C.[Br-]` [Compound 4a, 3-(((R)-5-((S)-4,5-dimethoxy-3-oxo-1,3-dihydroisobenzofuran-1-yl)-4-methoxy-6-methyl-5,6,7,8-tetrahydro-[1,3]dioxolo[4,5-g]isoquinolin-9-yl)amino)-N,N,N-trimethylpropan-1-aminium bromide], in the series on MAPs-rich tubulin, the “Percent decrease” value is recorded as 29 ± 5%.

As for `COc1ccc2c(c1OC)C(=O)O[C@@H]2[C@H]1c2c(c(NCCCCS(=O)(=O)O)c3c(c2OC)OCO3)CCN1C` [Compound 4b, 4-(((R)-5-((S)-4,5-dimethoxy-3-oxo-1,3-dihydroisobenzofuran-1-yl)-4-methoxy-6-methyl-5,6,7,8-tetrahydro-[1,3]dioxolo[4,5-g]isoquinolin-9-yl)amino)butane-1-sulfonic acid], in the series on MAPs-rich tubulin, the “Percent decrease” value is 30 ± 9%. The compound further showed an IC50 with PC-3 cells [3] (Homo sapiens, PC-3, 48 h) of 490 µM.

Turning to `COc1ccc2c(c1OC)C(=O)O[C@@H]2[C@H]1c2c(c(NCCCS(=O)(=O)O)c3c(c2OC)OCO3)CCN1C` [Compound 4c, 3-(((R)-5-((S)-4,5-dimethoxy-3-oxo-1,3-dihydroisobenzofuran-1-yl)-4-methoxy-6-methyl-5,6,7,8-tetrahydro-[1,3]dioxolo[4,5-g]isoquinolin-9-yl)amino)propane-1-sulfonic acid], in the series on MAPs-rich tubulin, the “Percent decrease” value is on record as 27 ± 10%.

On to `COc1ccc2c(c1OCCC[N+](C)(C)C)C(=O)O[C@@H]2[C@H]1c2c(cc3c(c2OC)OCO3)CCN1C.[Br-]` [Compound 6a, 3-(((S)-5-methoxy-1-((R)-4-methoxy-6-methyl-5,6,7,8-tetrahydro-[1,3]dioxolo[4,5-g]isoquinolin-5-yl)-3-oxo-1,3-dihydroisobenzofuran-4-yl)oxy)-N,N,N-trimethylpropan-1-aminium bromide], for which the “Percent decrease” value in the series with MAPs-rich tubulin stood at 19 ± 6%.

Regarding `COc1ccc2c(c1OCCCS(=O)(=O)O)C(=O)O[C@@H]2[C@H]1c2c(cc3c(c2OC)OCO3)CCN1C` [Compound 6c, 3-(((S)-5-methoxy-1-((R)-4-methoxy-6-methyl-5,6,7,8-tetrahydro-[1,3]dioxolo[4,5-g]isoquinolin-5-yl)-3-oxo-1,3-dihydroisobenzofuran-4-yl)oxy)propane-1-sulfonic acid], the “Percent decrease” value in the series on MAPs-rich tubulin is 32 ± 14%. The compound further returned a concentration for half-maximal inhibition (IC50) in the series on PC-3 cells [3] (Homo sapiens, PC-3, 48 h) of 275 µM.

As to `COc1ccc2c(c1OCCC[N+](C)(C)C)C(=O)O[C@@H]2[C@H]1c2c(c(Br)c3c(c2OC)OCO3)CCN1C.[Br-]` [Compound 8a, 3-(((S)-1-((R)-9-bromo-4-methoxy-6-methyl-5,6,7,8-tetrahydro-[1,3]dioxolo[4,5-g]isoquin-olin-5-yl)-5-methoxy-3-oxo-1,3-dihydroisobenzofuran-4-yl)oxy)-N,N,N-trimethylpropan-1-aminium bromide], in the series with MAPs-rich tubulin, the “Percent decrease” value is 30 ± 12%.

`COc1ccc2c(c1OCCCCS(=O)(=O)O)C(=O)O[C@@H]2[C@H]1c2c(c(Br)c3c(c2OC)OCO3)CCN1C` [Compound 8b, 4-(((S)-1-((R)-9-bromo-4-methoxy-6-methyl-5,6,7,8-tetrahydro-[1,3]dioxolo[4,5-g]isoquin-olin-5-yl)-5-methoxy-3-oxo-1,3-dihydroisobenzofuran-4-yl)oxy)butane-1-sulfonic acid]: in series [1] (dose normalized AUClast, oral 50 mg/kg vs IV 5 mg/kg, CD-1 mice), the “Bioavailability F” value came to 11. The “Fold increase in F compared to Nos” value in series [1] (CD-1 mice, 50 mg/kg) is on record as 0.9 fold. Moreover, the Tmax in series [1] (oral gavage 50 mg/kg, CD-1 mice) was 4.8 min. Also, the AUClast in [1] (setting [7]) is 164 ng·h/mL; in series [2] (IV 5 mg/kg, CD-1 mice, plasma) it was 145.41 ng·h/mL. The same compound returned a Cmax in series [1] (setting [7]) of 14 ± 7 ng/mL. The IC50 was 53 µM in the series on HeLa cells (MTT); 32 µM with T24 bladder cancer cells (T24, 48 h, MTT); 40 µM in the series with MIA PaCa-2 cells (MIA Paca-2, 48 h, MTT); 29 µM with PC-3 cells [3] (PC-3 cells, 48 h, MTT). Moreover, in the series on MAPs-rich tubulin, the “Percent decrease” value was found to be 68 ± 18%. In series [2] (IV 5 mg/kg, CD-1 mice), this compound had a CL of 512 mL/min/kg. This compound displayed a VSS in [2] (IV 5 mg/kg, CD-1 mice) of 23.81 L/kg. In [2] (IV 5 mg/kg, CD-1 mice), this compound came in with a half-life of 22.8 min. Further, the C0 in series [2] (back extrapolated concentration, IV 5 mg/kg, CD-1 mice, plasma) is 259.39 ng/mL. In the series with PC-3 cells [4], the “spindle / mitotic phenotype” value was “induced a multipolar phenotype”.

With `COc1ccc2c(c1OCCCS(=O)(=O)O)C(=O)O[C@@H]2[C@H]1c2c(c(Br)c3c(c2OC)OCO3)CCN1C` [Compound 8c, 3-(((S)-1-((R)-9-bromo-4-methoxy-6-methyl-5,6,7,8-tetrahydro-[1,3]dioxolo[4,5-g]isoquinolin-5-yl)-5-methoxy-3-oxo-1,3-dihydroisobenzofuran-4-yl)oxy)propane-1-sulfonic acid], in series [1] (setting [5]), the AUC(0-t) was 240 ng·h/mL, the Tmax worked out at 4.8 min and the bioavailability came out at 21%. In addition, the “Fold increase in F compared to Nos” value in [1] (CD-1 mice, 50 mg/kg) is reported as 1.7 fold. For the same compound, in the series on HeLa cells (Homo sapiens), the IC50 amounted to 53 µM. Further, the “Percent decrease” value in the series with MAPs-rich tubulin is 61 ± 21%. In [2] (setting [6]), this compound came in with an AUC(0-t) of 133 ng·h/mL, a C0 of 307 ng/mL, a Vd of 18.4 L/kg and a clearance of 584 mL/min/kg. In addition, the half-life in series [2] (setting [6]) is 42 min. Besides, the IC50 with T24 bladder cancer cells (48 h) is 4 µM. For the same compound, the “spindle / mitotic phenotype” value in the series on PC-3 cells [4] was “induced a multipolar phenotype”. For the same compound, the IC50 with MIA PaCa-2 cells (Homo sapiens, MIA PaCa-2, 48 h) stood at 18 µM. Besides, in the series with PC-3 cells [3] (Homo sapiens, PC-3, 48 h), the IC50 came out at 55 µM.

On to `COc1cc([C@@H]2c3cc4c(cc3[C@H](O)[C@H]3COC(=O)[C@H]23)OCO4)cc(OC)c1OC` [podophyllotoxin], for which, in the series on MAPs rich tubulin, the “change in GTPase activity of MAPs-rich tubulin” value was “decreased”.

What is called AUC(0-t) is the area under the concentration-time curve up to a stated or last time point. A higher AUC(0-t) goes with more exposure. Usually Tmax stands for the time at which the peak concentration occurs. Usually bioavailability stands for the share of a dose that reaches the circulation, judged against a reference dose that is usually intravenous. Lower therefore signals poor availability. Broadly, the Cmax is the highest concentration seen after dosing. One may read the IC50 as the concentration needed to halve the response being measured. A low value points to higher potency. The term Vd denotes a proportionality between amount in the body and measured concentration, not a real space. Read a high Vd as extensive tissue distribution. By clearance is commonly meant a measure of how efficiently the substance is removed, as volume per time. What is called half-life is how long it takes for the measured level to halve. Low readings indicate fast loss, high ones slow loss.
